Assay results collected from several papers.
Lines come from different studies, so protocols differ.
SLCO1B3: Solute carrier organic anion transporter family member 1B3 (SLCO1B3, Homo sapiens, UniProt Q9NPD5)
Cnr2: Cannabinoid receptor 2 (Cnr2, Mus musculus, UniProt P47936)
G protein-coupled receptor 88: G protein-coupled receptor 88 (Homo sapiens, UniProt Q9GZN0)

CCOC(=O)c1cncn1[C@H](C)c1ccccc1
IC50 (SLCO1B3; transporter uptake, inhibitor, fluorescence; CHO; 30 min, pH 7.4): > 100 µM

CC(C)(C)[C@H](NC(=O)C(F)(F)F)C(=O)N1C[C@H]2[C@@H]([C@H]1C(=O)N[C@H](C#N)C[C@@H]1CCNC1=O)C2(C)C
Ki (SLCO1B3; transporter uptake, inhibitor): 283 µM

O=c1[nH]c2ccccc2n1C1CCN(CCCC(c2ccc(F)cc2)c2ccc(F)cc2)CC1
IC50 (Signal transducer and activator of transcription 5B, SH2 (STAT5B, Homo sapiens, UniProt P51692); protein-protein interaction, inhibitor, FP): 75.1 µM

Cc1c(C(=O)c2cccc3ccccc23)c2cccc3c2n1[C@H](CN1CCOCC1)CO3
Ki (Cnr2; ligand displacement, radioligand; cell membranes): 0.0058 µM

CCCCCCC(C)(C)c1cc(O)c2c(c1)OC(C)(C)[C@@H]1CC=C(C)C[C@@H]21
Ki (Cnr2; ligand displacement, radioligand; cell membranes): 0.0014 µM

CCCCOc1ccc([C@@H](CO)C(=O)N[C@H](C)c2ccccc2)cc1
EC50 (G protein-coupled receptor 88; cAMP, agonist, TR-FRET): 5.13 µM

OCCCCO
IC50 (Cytochrome P450 2E1 (Cyp2e1, Rattus norvegicus, UniProt P05182); enzyme activity, inhibitor; Fischer 344 rat, liver microsomes; 30 min): 5800 µM

CCCCCOc1ccc([C@@H](CO)C(=O)N[C@H](C)c2ccccc2)cc1
EC50 (G protein-coupled receptor 88; cAMP, agonist, TR-FRET): 3.24 µM

O=C[C@H](C[C@@H]1CCNC1=O)NC(=O)[C@H](CC1CCCCC1)NC(=O)c1cc2ccccc2[nH]1
IC50 (Procathepsin L (CTSL, Homo sapiens, UniProt P07711); enzyme activity, inhibitor): 0.00021 µM
